Measurements as given in ChEMBL document CHEMBL3243935, “Analgesic and tranquilizing activity of 5,8-disubstituted 2-aminomethyl-3,4-dihydronaphthalenes” (J Med Chem, 1978).
Active and inactive are the calls of the source.

Experiments:
[1] = system: Rattus norvegicus; test: Neuroleptic activity in decarboxylase-inhibited Sprague-Dawley CD rat brain assessed as increase in DOPA accumulation at 0.1 mmol/kg relative to control; type: functional; parameters: scale not given: the % may be the effect or the level left
[2] = system: Mus musculus; test: Analgesic activity in Swiss CD mouse at 100 mg/kg, ip measured 2 hrs post treatment by hot-plate method relative to control; type: functional; conditions: route intraperitoneal
Outline: (§1)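 Male mice, about 20 g, dosed ip in saline. Each mouse was dropped into a glass cylinder on an aluminium plate held at 57 °C. Latency to the first flick of a hind foot was timed at 0.5 and 2 h post-dose, with a 10-s cutoff. At least ten mice per dose. Percent control = mean latency ÷ mean control latency × 100; 200% was the lower bound of activity.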

[3] = system: Rattus norvegicus; test: Neuroleptic activity in ip dosed Sprague-Dawley CD rat assessed as reversal of amphetamine-induced stereotypy compound administered 1hr prior challenge; type: functional
Outline: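 Rats dosed ip, then given amphetamine sulfate 5 mg/kg 1 h later. The ED50 is the dose that reverses the amphetamine-induced stereotypy.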

[4] = system: Canis familiaris; test: Analgesic activity in po dosed dog assessed as increase in response threshold by radiant heat method; type: functional; conditions: Canis lupus familiaris
Outline: (§2)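 Male mongrel dogs, 9-12 kg. The response threshold was the reflex fasciculation of the back muscles under radiant heat. Testing was at 0.5 and 2 h post-dose, with the end point expressed as percent of control latency.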

[5] = system: Mus musculus; test: Analgesic activity in Swiss CD mouse at 100 mg/kg, ip bid for 4 days by tail flick method relative to control in presence of naloxone; type: functional, organism-based; parameters: dose 100 mg/kg
[6] = system: Canis familiaris; test: Analgesic activity in dog assessed as increase in response threshold at 3.2 mg/kg, sc measured 0.5 to 2 hrs post treatment by radiant heat method relative to control; type: functional, Canis lupus familiaris; conditions: route subcutaneous
Outline: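 Male mongrel dogs (9-12 kg) received the agent sc in saline solution or suspension. The radiant heat stimulus end point was reflex fasciculation of the back muscles. Each animal was tested 0.5 and 2 h after dosing, and the end point was expressed as percent of control latency.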

[7] = system: Mus musculus; test: Analgesic activity in Swiss CD mouse assessed as elevation of response latency at 100 mg/kg, ip measured 0.5 hr post treatment by tail flick method relative to control; type: functional; conditions: route intraperitoneal
Outline: (§3)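 Male mice, about 20 g, dosed ip in saline (solution or suspension). High-intensity heat was focused on the tail, and latency to a sudden tail flick was timed, with a 10-s cutoff. Tests ran at 0.5 and 2 h post-dose, with at least ten mice per dose. Percent control = mean latency ÷ mean control latency × 100; 200% was the lower bound of activity.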

[8] = system: Mus musculus; test: Analgesic activity in Swiss CD mouse at 100 mg/kg, ip measured 0.5 hr post treatment by hot-plate method relative to control; type: functional; conditions: route intraperitoneal; outline: as §1
[9] = system: Mus musculus; test: Analgesic activity in Swiss CD mouse at 100 mg/kg, ip bid for 4 days by hot-plate method relative to control in presence of naloxone; type: functional, organism-based; parameters: dose 100 mg/kg
[10] = system: Mus musculus; test: Analgesic activity in Swiss CD mouse at 100 mg/kg, ip bid for 4 days measured after naloxone challenge on day 4 by hot-plate method relative to control; type: functional, organism-based; parameters: dose 100 mg/kg
[11] = system: Mus musculus; test: Analgesic activity in Swiss CD mouse assessed as elevation of response latency at 100 mg/kg, ip measured 2 hrs post treatment by tail flick method relative to control; type: functional; conditions: route intraperitoneal; outline: as §3
[12] = system: Mus musculus; test: Analgesic activity in Swiss CD mouse at 100 mg/kg, ip bid for 4 days measured after 4 days by hot-plate method relative to control; type: functional, organism-based; parameters: dose 100 mg/kg
Outline: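 Tolerance test in male mice: 100 mg/kg ip bid for 4 days, with hot-plate latency measured against control. A parallel group received morphine sulfate 10 mg/kg ip bid.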

[13] = system: Rattus norvegicus; test: Analgesic activity in Sprague-Dawley CD rat at 32 mg/kg, ip measured 0.5 to 2 hrs post treatment by flinch-jump method relative to control; type: functional, organism-based; parameters: dose 32 mg/kg
Outline: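 Male rats, 200-300 g, dosed ip (saline solution or suspension). A single rising series of 1-s foot shocks was given just before and at 0.5 and 2 h after dosing. The minimum shock intensity (mA) evoking each behaviour was recorded. No response at the 2.2-mA level counted as activity. At least five rats per dose.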

[14] = system: Mus musculus; test: Toxicity in Swiss CD mouse assessed as loss of righting reflex at 100 mg/kg, ip measured 0.5 hr post treatment; type: organism-based; parameters: dose 100 mg/kg, route intraperitoneal; conditions: in vivo
Outline: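 Male Swiss CD mice (about 20 g) given compound ip in saline solution or suspension, usually 5 mL/kg, during hot-plate/tail-flick screening. At least ten mice per dose. Loss of righting reflex noted at 0.5 h after dosing.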

[15] = organism: Mus musculus; test: Toxicity in Swiss CD mouse assessed as Straub tail symptom; type: organism-based; conditions: in vivo
[16] = system: Mus musculus; test: Analgesic activity in Swiss CD mouse at 32 mg/kg, ip measured 0.5 hr post treatment by hot-plate method relative to control; type: functional; conditions: route intraperitoneal; outline: as §1
[17] = system: Mus musculus; test: Analgesic activity in Swiss CD mouse at 32 mg/kg, ip measured 2 hrs post treatment by hot-plate method relative to control; type: functional; conditions: route intraperitoneal; outline: as §1
[18] = Toxicity in ip dosed Swiss CD mouse measured 0.5 to 2 hrs post treatment; type: organism-based; conditions: in vivo
[19] = system: Mus musculus; test: Analgesic activity in ip dosed Swiss CD mouse by hot-plate method relative to control in presence of naloxone; type: functional, organism-based
[20] = system: Mus musculus; test: Analgesic activity in Swiss CD mouse assessed as elevation of response latency at 32 mg/kg, ip measured 0.5 hr post treatment by tail flick method relative to control; type: functional; conditions: route intraperitoneal; outline: as §3
[21] = system: Mus musculus; test: Analgesic activity in ip dosed Swiss CD mouse by tail flick method relative to control in presence of naloxone; type: functional, organism-based
[22] = organism: Rattus norvegicus; test: Toxicity in Sprague-Dawley CD rat assessed as Straub tail symptom; type: organism-based; conditions: in vivo
[23] = system: Mus musculus; test: Analgesic activity in Swiss CD mouse assessed as elevation of response latency at 32 mg/kg, ip measured 2 hrs post treatment by tail flick method relative to control; type: functional; conditions: route intraperitoneal; outline: as §3
[24] = system: Rattus norvegicus; test: Neuroleptic activity in decarboxylase-inhibited Sprague-Dawley CD rat brain assessed as increase in DOPA accumulation at 0.01 mmol/kg relative to control; type: functional; parameters: scale not given: the % may be the effect or the level left
[25] = organism: Canis familiaris; test: Analgesic activity in dog assessed as increase in response threshold by radiant heat method; type: functional, organism-based; conditions: Canis lupus familiaris
Outline: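 Male mongrel dogs (9-12 kg) given drug sc or orally; radiant heat threshold read as reflex fasciculations of the back muscles. Tested at 0.5 and 2 h after dosing, with the end point expressed as percent of control latency.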

[26] = system: Canis familiaris; test: Analgesic activity in dog assessed as increase in response threshold at 16 mg/kg, sc measured 0.5 to 2 hrs post treatment by radiant heat method relative to control; type: functional, organism-based; parameters: dose 16 mg/kg; conditions: Canis lupus familiaris; outline: as §2
[27] = system: Mus musculus; test: Analgesic activity in Swiss CD mouse assessed as elevation of response latency at 56 mg/kg, ip measured 2 hrs post treatment by tail flick method relative to control; type: functional; conditions: route intraperitoneal; outline: as §3
[28] = system: Mus musculus; test: Analgesic activity in Swiss CD mouse at 56 mg/kg, ip measured 2 hrs post treatment by hot-plate method relative to control; type: functional; conditions: route intraperitoneal; outline: as §1
[29] = system: Mus musculus; test: Analgesic activity in Swiss CD mouse assessed as elevation of response latency at 56 mg/kg, ip measured 0.5 hr post treatment by tail flick method relative to control; type: functional; conditions: route intraperitoneal; outline: as §3
[30] = system: Mus musculus; test: Analgesic activity in Swiss CD mouse at 56 mg/kg, ip measured 0.5 hr post treatment by hot-plate method relative to control; type: functional; conditions: route intraperitoneal; outline: as §1
[31] = system: Rattus norvegicus; test: Neuroleptic activity in decarboxylase-inhibited Sprague-Dawley CD rat brain assessed as increase in DOPA accumulation at 0.001 mmol/kg relative to control; type: functional; parameters: scale not given: the % may be the effect or the level left
[32] = system: Rattus norvegicus; test: Neuroleptic activity in decarboxylase-inhibited Sprague-Dawley CD rat brain assessed as increase in DOPA accumulation at 0.056 mmol/kg relative to control; type: functional; parameters: scale not given: the % may be the effect or the level left

Compound: Br.COc1ccc(Cl)c2c1CCC(CN1CCCC1)=C2
- Activity [1]: 288%
- Activity [2]: 117%
- ED50 [3]: 32 mg/kg
- ED50 [4]: 16.2 mg/kg
- Activity [5]: Active
- Activity [6]: 50%
- Activity [7]: 238%
- Activity [8]: 282%
- Activity [9]: Active
- Activity [10]: Active
- Activity [11]: 135%
- Activity [12]: Active
- Activity [13]: Active

Compound: CCc1ccc2c(c1)C=C(CN1CCCC1)CC2.Cl
- Activity [14]: Toxic
- Activity [2]: 130%
- Activity [11]: 198%

Compound: COc1ccc(Cl)c2c1CCC(CN1CCCC(C(N)=O)C1)=C2.Cl (stereo not drawn)
- Activity [2]: 170%
- Activity [7]: 91%
- Activity [8]: 197%
- Activity [11]: 106%
- Activity [13]: inactive

Compound: COc1ccc(Cl)c2c1CCC(CN1CCC(OC(C)=O)(c3ccccc3)CC1)=C2.Cl.O
- Activity [15]: Toxic
- Activity [16]: 315%
- Activity [17]: 345%
- LD50 [18]: 32 mg/kg
- Activity [19]: inactive
- Activity [20]: 317%
- Activity [21]: inactive
- Activity [22]: Toxic
- Activity [23]: 320%

Compound: COc1ccc(Cl)c2c1CCC(CN1CCC3(CC1)C(=O)NCN3c1ccccc1)=C2
- ED50 [3]: 1 mg/kg
- Activity [24]: 154%

Compound: COc1ccc(Cl)c2c1CCC(CN1CCC(C(N)=O)CC1)=C2.O
- Activity [15]: Non-toxic
- Activity [2]: 329%
- Activity [7]: 274%
- Activity [8]: 314%
- Activity [19]: inactive
- Activity [21]: inactive
- Activity [25]: inactive
- Activity [11]: 132%
- Activity [22]: Non-toxic

Compound: CCOC(=O)C1(c2ccccc2)CCN(C)CC1 [MEPERIDINE]
- Activity [26]: Active
- Activity [27]: 160%
- Activity [28]: 231%
- Activity [29]: 194%
- Activity [30]: 296%

Compound: CN1CCN(CC/C=C2/c3ccccc3Sc3ccc(S(=O)(=O)N(C)C)cc32)CC1 [THIOTHIXENE]
- ED50 [3]: 0.32 mg/kg

Compound: CCOC1(c2ccccc2)CCN(CC2=Cc3c(Cl)ccc(OC)c3CC2)CC1
- Activity [2]: 156%
- Activity [7]: 196%
- Activity [8]: 262%
- Activity [11]: 157%
- Activity [31]: 491%

Compound: CNCC1=Cc2c(Cl)ccc(OC)c2CC1.Cl
- Activity [16]: 139%
- Activity [17]: 120%
- LD50 [18]: 32 mg/kg
- Activity [20]: 163%
- Activity [23]: 127%

Compound: Br.COc1ccc(Cl)c2c1CCC(CN1CCOCC1)=C2
- Activity [2]: 90%
- ED50 [3]: > 32 mg/kg
- Activity [7]: 136%
- Activity [32]: 243%
- Activity [8]: 95%
- Activity [11]: 125%

Compound: CCN(CC)C(=O)C1CCCN(CC2=Cc3c(Cl)ccc(OC)c3CC2)C1.Cl.O (stereo not drawn)
- Activity [2]: 175%
- Activity [7]: 250%
- Activity [8]: 107%
- Activity [11]: 214%
- Activity [13]: inactive

Compound: Cc1cc(C)c2c(c1)C=C(CN1CCCC1)CC2.Cl
- Activity [16]: 126%
- Activity [17]: 120%
- LD50 [18]: 32 mg/kg
- Activity [20]: 124%
- Activity [23]: 126%

Compound: COc1ccc(Cl)c2c1CCC(CN1CCC(C(=O)N3CCCC3)CC1)=C2.Cl.O
- Activity [2]: 155%
- Activity [7]: 262%
- Activity [24]: 332%
- Activity [8]: 213%
- Activity [11]: 172%
